Columns and labels:
[1] = molecular target: Muscarinic acetylcholine receptor (Rattus norvegicus) (UniProt P08482+P08483+P08485+P08911+P10980); assay: Muscarinic acetylcholine receptor binding affinity in rat brain homogenate by [3H]quinuclidinylbenzilate displacement compared to disopyramide.; assay type: tissue-based
In short: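 Whole male CD rat brain without cerebellum was homogenized and spun at 1000g. The supernatant was incubated with 0.15 nM [3H]QNB, with or without compound, 25 °C, 1 h. Three to six concentrations were run in triplicate, and IC50 came from log-probit analysis. Values are expressed as the ratio IC50(test)/IC50(disopyramide).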

[2] = test system: Canis familiaris; assay: Antiarrhythmic activity in Beagle dogs following i.v. administration; minimum effective dose to suppress ventricular ectopic rate >/=25% for a minimum duration of 10 min.; assay type: functional, Canis lupus familiaris, Heart; settings: for minimal effective dose: Canis lupus familiaris, Heart, iv, 10 min, read-out: MED
In short: (§1)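 Beagles of either sex, pentobarbital 30 mg/kg i.v., had two-stage LAD coronary ligation; tested conscious about 24 h later if ectopic rate ≥130 beats/min, ectopic ≥75% of total rate, and controls within 10%. HCl salts given i.v. to at least two dogs: 5 mg/kg repeated every 15 min to 20 mg/kg max; if active, 1 mg/kg every 5 min to 6 mg/kg. Active means ectopic rate reduced ≥25% for ≥10 min.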

[3] = test system: Canis familiaris; assay: Hemodynamic effect of 1 mg/kg of compound was assessed in Beagle dogs by decrease in mean arterial pressure; max dose administered was 10 mg/kg; assay type: functional, Canis lupus familiaris, Artery
In short: (§2)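 Dogs of either sex were anesthetized with pentobarbital 30 mg/kg i.v. plus 5 mg/kg, then stabilized 30 min. Compound was given via right femoral vein. Where mean antiarrhythmic dose exceeded 5 mg/kg: 5 mg/kg over 5 min every 15 min until MAP fell 50% or 50 mg/kg cumulative. Otherwise: 1 mg/kg/min every 5 min up to 10 mg/kg. MAP was electronically averaged, with baseline the mean of four 5-min readings.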

[4] = species on record: Canis familiaris; assay: The mean effective dose to suppress ventricular ectopic rate >=25% for a minimum duration of 10 minutes was reported.; assay type: functional; settings: Canis lupus familiaris, Cardiac ventricle, read-out: MED; in short: as §1
[5] = test system: Canis familiaris; assay: Hemodynamic effect of 5 mg/kg of compound was assessed in Beagle dogs by decrease in mean arterial pressure; max dose administered was 29 mg/kg; assay type: functional, Canis lupus familiaris, Artery; in short: as §2
[6] = test system: Canis familiaris; assay: Decrease in myocardial contractility was determined by monitoring the maximum rate of rise of ventricular pressure in 10 Beagle dogs at a dose of 10 mg/kg; assay type: functional, Canis lupus familiaris, Cardiac ventricle
[7] = species on record: Cavia porcellus; assay: Antimuscarinic activity in guinea pig ileum; assay type: functional; settings: read-out: pA2 (converted)
In short: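 Guinea pig ileum was held in modified Tyrode's gassed with 95% O2/5% CO2, pH 7.4, under 0.5 g tension and equilibrated 30 min. A cumulative acetylcholine curve was run, the tissue rinsed 10 min, and the curve repeated with antagonist at four concentrations at quarter-log steps. pA2 by Van Rossum; if noncompetitive, −log of the concentration cutting maximal response 50%. At least four experiments were run.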

[8] = test system: Canis familiaris; assay: Hemodynamic effect of 5 mg/kg of compound was assessed in Beagle dogs by decrease in mean arterial pressure; max dose administered was 35 mg/kg; assay type: functional, Canis lupus familiaris, Artery; in short: as §2
[9] = test system: Canis familiaris; assay: Hemodynamic effect of 5 mg/kg of compound was assessed in Beagle dogs by decrease in mean arterial pressure; max dose administered was 50 mg/kg; assay type: functional, Canis lupus familiaris, Artery; in short: as §2

## CC(C)N(CCC1(c2ccccc2)C(=O)N=C(c2ccccc2)N2CCCCC21)C(C)C (centres undefined)
[1]
  Muscarinic receptor affinity: 0.25
[2]
  minimal effective dose: 1 mg/kg

## CC(C)N(CCC1(c2ccccc2)C(=O)N=CN2CCCCC21)C(C)C (centres undefined)
[2]
  MED: 10 mg/kg
  minimal effective dose: 20 mg/kg

## CC(C)N(CCC1(c2ccccc2Cl)C(=O)N=CN2CCCCC21)C(C)C (centres undefined)
[1]
  Muscarinic receptor affinity: 0.0125
[2]
  minimal effective dose: 15 mg/kg

## CC(C)N(CCC1(c2ccc(-c3ccccc3)cc2)C(=O)N=CN2CCCCC21)C(C)C (centres undefined)
[1]
  Muscarinic receptor affinity: 0.02
[3]
  Decrease in MAP: 27%
[4]
  minimal effective dose: 2.5 mg/kg
[2]
  minimal effective dose: 2.5 mg/kg

## CC(C)N(CC[C@]1(c2ccccc2)C(=O)N[C@@H](C)N2CCCC[C@@H]21)C(C)C
[1]
  Muscarinic receptor affinity: 0.0434
[2]
  minimal effective dose: 10 mg/kg

## CC(C)N(CCC(C(N)=O)(c1ccccc1)c1ccccn1)C(C)C (centres undefined) [DISOPYRAMIDE]
[1]
  Muscarinic receptor affinity: 1
[5]
  Decrease in MAP: 57%
[6]
  Decrease: 56%
[7]
  Kb: 0.891 µM
[4]
  minimal effective dose: 10 mg/kg
[2]
  minimal effective dose: 10 mg/kg

## CCC1=NC(=O)C(CCN(C(C)C)C(C)C)(c2ccccc2)C2CCCCN12 (centres undefined)
[1]
  Muscarinic receptor affinity: 0.0625
[2]
  minimal effective dose: 12.5 mg/kg

## CC(C)N(CCC1(c2ccccc2Cl)C(=O)NCN2CCCCC21)C(C)C (centres undefined)
[1]
  Muscarinic receptor affinity: < 0.01
[2]
  minimal effective dose: 7.5 mg/kg

## CC(C)N(CCC1(c2ccc(-c3ccccc3)cc2)C(=O)NCN2CCCCC21)C(C)C (centres undefined)
[1]
  Muscarinic receptor affinity: 0.0625
[2]
  minimal effective dose: 5 mg/kg

## CCC1NC(=O)C(CCN(C(C)C)C(C)C)(c2ccccc2)C2CCCCN12 (centres undefined)
[1]
  Muscarinic receptor affinity: 0.0909
[2]
  minimal effective dose: 6 mg/kg

## CC(C)N(CCC1(c2ccccc2)C(=O)NCN2CCCCC21)C(C)C (centres undefined)
[8]
  Decrease in MAP: 54%
[1]
  Muscarinic receptor affinity: 0.0769
[4]
  minimal effective dose: 6 mg/kg

## CC(C)N(CCC1(c2ccccc2)C(=O)NC(c2ccccc2)N2CCCCC21)C(C)C (centres undefined)
[1]
  Muscarinic receptor affinity: 0.0434
[2]
  minimal effective dose: 4 mg/kg

## CC(C)N(CC[C@]1(c2ccccc2)C(=O)N(C)CN2CCCC[C@@H]21)C(C)C
[2]
  minimal effective dose: 7.5 mg/kg

## CC1=NC(=O)C(CCN(C(C)C)C(C)C)(c2ccccc2)C2CCCCN12 (centres undefined) [ACTISOMIDE]
[6]
  Decrease: 14%
[9]
  Decrease in MAP: 3%
[7]
  Kb: 13.2 µM
[4]
  minimal effective dose: 9.1 mg/kg
[2]
  MED: 10 mg/kg
  minimal effective dose: 9 mg/kg

## CC(C)N(CCC1(c2ccccc2)C(=O)NC(C)N2CCCCC21)C(C)C (centres undefined)
[1]
  Muscarinic receptor affinity: < 0.05
[6]
  Decrease: 21%
[7]
  Kb: 60.3 µM
[3]
  Decrease in MAP: 4%
[4]
  minimal effective dose: 2.5 mg/kg
[2]
  minimal effective dose: 2.5 mg/kg

— ChEMBL document CHEMBL1123120, “Synthesis and structure-activity relationships of a new series of antiarrhythmic agents: 4,4-disubstituted hexahydro-3H-pyrido[1,2-c]pyrimidin-3-ones and related compounds” (J Med Chem, 1985)
